FID counter – counter-screen for HCV NS3 helicase inhibitors: DNA intercalator displacement; 290,000 tested, 0.17% active; inhibition, % at 7.9 µM; DNA fluorescent intercalator displacement, fluorescence; AID 1845; in the data active means inhibition above about 37%;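 further: 0% = vehicle and 100% = reference compound; higher means more ethidium bromide displaced from hairpin DNA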
IMP-1 inh – inhibitors of Pseudomonas aeruginosa IMP-1 metallo-beta-lactamase; purified IMP-1, nitrocefin hydrolysis, epi-absorbance fluorescence; inhibition, % at 5.6 µM; 290,000 tested, 0.45% active;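 active means inhibition above the mean plus 3 SD of all compounds in the same screening run, cut at about 4.5% in these data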;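 further: 0% = IMP-1 with DMSO and 100% = DMSO wells lacking enzyme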
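assay system = purified recombinant IMP-1 metallo-beta-lactamase enzyme | schedule = 15 min preincubation plus 25 min reaction at 25 °C | signal = Epi-absorbance fluorescence, 480 nm excitation, 530 nm emission | read-out basis = percent inhibition from optical density relative to buffer-blank wells | controls = IMP-1 with DMSO as 0%, enzyme-free DMSO as 100%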
NALP1 inh – inhibitors of NALP1 inflammasome in yeast; S. cerevisiae NALP1/ASC/caspase-1 growth, X-gal OD620, 72 h; inhibition, % at 10 µM; 280,000 tested, 0.61% active; AID 2071; in the data active means inhibition mostly above about 24%, no sharp cut-off; inactive means mostly below about 32%
VIM-2 inhibitor – blocks Pseudomonas aeruginosa VIM-2 metallo-beta-lactamase | purified VIM-2, nitrocefin hydrolysis, epi-absorbance fluorescence | inhibition, % at 5.6 µM | 290,000 tested, 0.89% active | AID 1527;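 active means inhibition above the mean of all tested compounds plus 3 SD, cutoff set per screening run, cut at about 7.5% in these data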;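 further: red hydrolysis product quenches plate fluorescence so inhibitors raise well fluorescence; 0% = enzyme with DMSO and 100% = DMSO without enzyme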
SUMO HTRF inh – SUMOylation inhibition; 290,000 tested, 0.36% active; P63279; HTRF SUMOylation assay, SAE1/SAE2 + UBC9, in vitro; AID 2006; inhibition, % at 35 µM; in the data active means inhibition above about 50%, passing the limit was not always enough
Target sequence (P63279 whole entry, looked up): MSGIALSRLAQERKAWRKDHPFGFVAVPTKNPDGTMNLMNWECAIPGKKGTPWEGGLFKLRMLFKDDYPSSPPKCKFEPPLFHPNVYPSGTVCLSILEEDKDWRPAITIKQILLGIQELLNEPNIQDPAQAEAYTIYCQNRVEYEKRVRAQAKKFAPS
SUMO Mot1 rescue – inhibitors of SUMOylation pathway: yeast Mot1-301 growth rescue; 320,000 tested, 1% active; growth rescue, % at 18.8 µM; S. cerevisiae Mot1-301 growth rescue, ATP luminescence, 38.5C; percent above DMSO median, 100 means doubled; AID 2716;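 active means every valid replicate shows activation above 250% relative to neutral control wells; inactive means the rest, any valid replicate at or below 250%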;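 further: OY570 slx delta 5 strain wells were the positive control but not used for scaling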
Yeast Mot1 SUMO – SUMO pathway inhibitors in yeast Mot1-301 growth | S. cerevisiae Mot1-301 galactose growth, ATP luminescence, 24 h; -100 = growth of slx-deleted rescue strain | growth activity, percent, % at 42 µM | 2,300 tested, under 10 active | shares compounds with SUMO Mot1 rescue;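 active means Signal drops as the depositor expects, and the fitted half-maximal dose is no more than ten times the top valid tested dose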;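 further: more negative values mean stronger growth rescue toward the control strain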
The depositor's hits bear a star; nt = not tested or not shown; + = active, no number. Hits are enriched below; roughly 2.9% of the tested compounds scored in any of these assays.

SMILES | FID counter | IMP-1 inh | NALP1 inh | VIM-2 inhibitor | SUMO HTRF inh | SUMO Mot1 rescue | Yeast Mot1 SUMO
COc1ccc(N2CCN(C3CCCN(Cc4cccc(OC)c4)C3)CC2)cc1 (centres undefined) | -2 | -2 | -2 | -3 | 8 | 667* | 0
CCOC(=O)N1CCN(C(=O)c2ccc(CS(=O)(=O)c3c(Cl)cccc3Cl)o2)CC1 | -17 | 1 | 28 | -2 | -14 | 603* | 0
CCCCCCCCCCCC(=O)c1c(O)cccc1O | -6 | -2 | 11 | -1 | -8 | -12 | nt
N#C/C(=C\Nc1ccc2c(c1)OCCO2)c1nc(-c2ccccc2)cs1 | 3 | 0 | nt | -2 | -5 | 5 | nt
CC1Cc2ccccc2N1C(=O)Cn1c(=O)cc(O)c2ccccc21 (centres undefined) | -19 | -2 | -13 | -1 | -6 | 636* | 0
CCCN(CCC)C(=O)CSc1ncccc1C(=O)O | 4 | -1 | 34 | -1 | 2 | 399* | 0
Cc1ccc(Oc2ccccc2NC(=O)C2=COCCO2)cc1 | nt | nt | nt | nt | nt | 416* | 0
CCCC(C)C(=O)Nc1ccncc1 (centres undefined) | -27 | -2 | 11 | -2 | 6 | -2 | nt
O=C(O)CSCC(=O)N1CCc2c([nH]c3ccccc23)C1C(F)(F)F (centres undefined) | -15 | 0 | 24 | -1 | 8 | 16 | nt
O=C(Nc1cccc(Cl)c1)OCc1cncs1 | 2 | -1 | 1 | -3 | -36 | + | 0
O=C(Nc1sc2c(c1C(=O)O)CCCC2)c1cccc(Cl)c1 | -5 | -3 | 17 | -2 | 6 | 201 | nt
NC(=O)c1nsc(C(=O)N(Cc2ccc(F)cc2)C(C(=O)NC2CCCC2)c2ccco2)c1N (centres undefined) | -45 | -1 | -1 | -1 | 0 | 876* | 0
CC(C)(C)NC(=O)CN(C(=O)C(=O)Nc1ccc2c(c1)OCCO2)N1CCOCC1 | -12 | -2 | 2 | -1 | 21 | 17 | nt
O=C(NCCCNC(=O)c1ccco1)c1ccc(F)cc1 | -5 | 0 | 6 | -4 | 8 | 4 | nt
CC(=O)c1cccc(N2C(=NC(=O)C3CCCCC3)SC3CS(=O)(=O)CC32)c1 (centres undefined) | -27 | -4 | -2 | -4 | 3 | 477* | 0
Cc1ccc(-c2nc(-c3ccncc3)no2)cc1C | -32 | -3 | 17 | 0 | 1 | 31 | nt
Cn1c(=O)[nH]c(=O)c2c1nc1n2CCN1Cc1ccccc1 | -1 | -2 | -8 | 1 | -17 | -20 | nt
Clc1ccc(CN(Cc2ccccc2)C(c2cccs2)c2nnnn2C2CCCC2)cc1 (centres undefined) | -5 | -1 | -1 | -2 | -4 | 657* | 1
Clc1ccc(CONc2ncnc3nonc23)c(Cl)c1 | -7 | 0 | 0 | -2 | 6 | + | -2
Cc1ccc(SCCC(=O)Nc2ccc(OCc3ccccc3)cc2)cc1 | -1 | -3 | 29 | -2 | 18 | 968* | 0
CC1CCCC(C)N1CCCNC(=O)Cn1c(=O)c2cccn2c2cccnc21 (centres undefined) | 0 | -4 | -1 | 2 | 10 | 70 | nt
Clc1ccccc1-c1ccc2ncnc(NCc3cccs3)c2c1 | nt | nt | nt | nt | nt | 411* | -3
CCOC(=O)c1cnc2c(OC)cccc2c1N1CCN(c2ccccc2OC)CC1 | -27 | -6 | 15 | -1 | -12 | + | 0
O=C(O)c1ccccc1Nc1cc(Cl)c2nonc2c1[N+](=O)[O-] | 2 | -5 | -6 | -2 | 7 | 10 | nt
O=C(NN1C(=O)c2ccccc2C1=O)c1ccccc1[N+](=O)[O-] | 3 | -2 | -12 | -2 | 1 | -11 | nt
CCC(Cc1ccccc1)NC(=O)C1CCN(c2nn3c(=O)cc(C)nc3s2)CC1 (centres undefined) | -28 | -3 | 18 | -7 | -12 | 408* | 0
c1cncc(CNc2ncnc3sc4c(c23)CCC4)c1 | -2 | -3 | 7 | -1 | 6 | -10 | nt
CN(C)C(=O)c1cc(C(=O)c2ccc(C(F)(F)F)cc2F)c[nH]1 | -9 | -3 | 7 | -2 | 3 | 500* | 0
